The nature of data set [1]: melting temperature; fluorescence melt of hairpins on a sequencing array, two-state fit, raised by 9.35 °C to match UV melts. The following applies: sodium 0.088 M. In outline:
(§1)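 Bootstrapped two-state fits yielded melting temperature and folding enthalpy for library hairpins. Cy3 fluorescence, with annealed Cy3 and quencher oligos, was imaged on a sequenced MiSeq flow cell in 50 mM Na-HEPES pH 8.0, 25 mM NaCl in 2.5 °C steps up to 60 °C, and normalised to pre-quench Cy3 and to control constructs. Four replicates were combined by inverse variance, and fitted temperatures were raised by 9.35 °C to match UV melts.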

Data set [2] can be described thus: folding enthalpy; higher = less favourable; fluorescence melt of hairpins on a sequencing array, two-state fit. The following applies: sodium 0.088 M. In outline:
as §1

We go through 36 sequences from the array DNA melting data of Ke et al. (doi:10.1101/2024.01.08.574731).

For the sequence GGGCGTCGAAAGACTCCC (((.(((....))).))), the Tm in data set [1] is 53.9 °C. In addition, the folding enthalpy in data set [2] was -38.3 kcal/mol.

As for GGGCGTGGAAACGTGCCC ((((..(....)..)))), the Tm in data set [1] worked out at 54.4 °C. Besides, the folding enthalpy in data set [2] was -41.4 kcal/mol.

Consider GGGCTAACGAAAGTTCCC (((..(((....)))))), for which the Tm in data set [1] was found to be 34.9 °C. Besides, in data set [2], the folding enthalpy is -16.7 kcal/mol.

As for GGGCTACGAAAGTACCCC (((.(((....))).))), the Tm in data set [1] worked out at 49.4 °C. Also, the folding enthalpy in data set [2] was -17.5 kcal/mol.

GGGCTATCGAAAGATCCC (((..(((....)))))): in data set [1], the Tm came out at 31.9 °C. In addition, in data set [2], the folding enthalpy is -22 kcal/mol.

In the case of GGGCTCCGAAAGGACCC (((.(((....)))))), the Tm in data set [1] came out at 57.4 °C. Moreover, the folding enthalpy in data set [2] was -30.1 kcal/mol.

For the sequence GGGCTCGAAAGAGACCCC ((((((....)))..))), in data set [1], the Tm was 63.8 °C. Moreover, the folding enthalpy in data set [2] is -12.7 kcal/mol.

GGGCTCGAAAGAGATCCC ((((((....)))..))): in data set [1], the Tm stood at 47.8 °C. Also, in data set [2], the folding enthalpy was -18.9 kcal/mol.

On to GGGCTCGAAAGAGGGCCC ((((((....)))..))), for which, in data set [1], the Tm was determined as 54.6 °C. Also, the folding enthalpy in data set [2] is -39.4 kcal/mol.

For GGGCTCGAAAGAGGTCCC ((((((....)))..))), the Tm in data set [1] was determined as 48.2 °C. For the same sequence, the folding enthalpy in data set [2] is -17.1 kcal/mol.

Turning to GGGCTCGAAAGAGTCCC ((((((....))).))), the Tm in data set [1] came to 63.1 °C. In addition, the folding enthalpy in data set [2] is -26.1 kcal/mol.

Take GGGCTCGCGAAAGCGCCC (((..(((....)))))): the Tm in data set [1] stood at 56.5 °C. In data set [2], the folding enthalpy was -15.7 kcal/mol.

Turning to GGGCTCGGAAACGAGCTC (.(((((....))))).), in data set [1], the Tm was 62.9 °C. In addition, in data set [2], the folding enthalpy is -15 kcal/mol.

GGGCTTGGAAACAAACCC (((.(((....))).))): the Tm in data set [1] amounted to 43.8 °C. Besides, the folding enthalpy in data set [2] was -32.8 kcal/mol.

For GGGCTTGGAAACAAGCTC (.(((((....))))).), the Tm in data set [1] amounted to 54.9 °C. In addition, in data set [2], the folding enthalpy is -31.2 kcal/mol.

For the sequence GGGCTTGGAAACAGGCCC ((((.((....)).)))), in data set [1], the Tm was found to be 59.1 °C. The folding enthalpy in data set [2] was -43.9 kcal/mol.

In the case of GGGGAACCGAAAGGTCCC (((..(((....)))))), the Tm in data set [1] was determined as 55.6 °C. Besides, in data set [2], the folding enthalpy is -17.3 kcal/mol.

As to GGGGAAGGAAACTTCCTC (.(((((....))))).), the Tm in data set [1] stood at 46.8 °C. The folding enthalpy in data set [2] is -21.6 kcal/mol.

On to GGGGAAGGAAACTTTCCC (((.(((....))).))), for which, in data set [1], the Tm turned out to be 48.3 °C. Also, the folding enthalpy in data set [2] is -29 kcal/mol.

On to GGGGACGAAAGTCACCCC ((((((....)))..))), for which the Tm in data set [1] is 63.3 °C. Moreover, the folding enthalpy in data set [2] is -12.7 kcal/mol.

Turning to GGGGACGAAAGTCCGCCC ((((((....)))..))), the Tm in data set [1] was determined as 52.2 °C. Moreover, the folding enthalpy in data set [2] was -11.5 kcal/mol.

For the sequence GGGGACGAAAGTCTACCC ((((((....)))..))), the Tm in data set [1] was 47.2 °C. In data set [2], the folding enthalpy was -17.9 kcal/mol.

Take GGGGAGCGAAAGCTGCCC (((.(((....))).))): in data set [1], the Tm amounted to 68.8 °C. The folding enthalpy in data set [2] is -23.8 kcal/mol.

For the sequence GGGGAGCGAAAGCTTCCC (((.(((....))).))), the Tm in data set [1] was 68.2 °C. For the same sequence, in data set [2], the folding enthalpy was -36.5 kcal/mol.

Consider GGGGATACGAAAGTACCC (((..(((....)))))), for which, in data set [1], the Tm stood at 49.2 °C. Also, in data set [2], the folding enthalpy was -24.2 kcal/mol.

As for GGGGATCCGAAAGGACCC (((..(((....)))))), the Tm in data set [1] was determined as 53.9 °C. For the same sequence, the folding enthalpy in data set [2] was -36.7 kcal/mol.

For the sequence GGGGATGGAAACATCCTC (.(((((....))))).), the Tm in data set [1] is 52.4 °C. Also, the folding enthalpy in data set [2] was -24.4 kcal/mol.

For GGGGATGGAAACATCTCC ((.((((....)))).)), the Tm in data set [1] stood at 50.3 °C. Further, in data set [2], the folding enthalpy was -32.1 kcal/mol.

For the sequence GGGGATGGAAACGTCCCC (((((.(....).))))), the Tm in data set [1] turned out to be 56.1 °C. For the same sequence, in data set [2], the folding enthalpy was -48.9 kcal/mol.

Consider GGGGCACCGAAAGGTCCC (((..(((....)))))), for which the Tm in data set [1] was 53.1 °C. In data set [2], the folding enthalpy is -25.9 kcal/mol.

GGGGCAGGAAACCGCCCC (((((.(....).))))): the Tm in data set [1] was determined as 63.8 °C. Further, the folding enthalpy in data set [2] was -30.3 kcal/mol.

Take GGGGCATCGAAAGATCCC (((..(((....)))))): in data set [1], the Tm amounted to 48.4 °C. Besides, in data set [2], the folding enthalpy is -21.9 kcal/mol.

In the case of GGGGCCGAAAGGCGACCC ((((((....)))..))), the Tm in data set [1] turned out to be 55.9 °C. Also, in data set [2], the folding enthalpy is -15.9 kcal/mol.

On to GGGGCCGAAAGGCGTCCC ((((((....)))..))), for which the Tm in data set [1] was 53.5 °C. For the same sequence, in data set [2], the folding enthalpy is -13.5 kcal/mol.

Take GGGGCCGAAAGGCTCCCC ((((((....)))..))): the Tm in data set [1] is 65 °C. Also, the folding enthalpy in data set [2] is -11.7 kcal/mol.

With GGGGCCGAAAGGCTTCCC ((((((....)))..))), the Tm in data set [1] was found to be 46.4 °C. Moreover, in data set [2], the folding enthalpy is -13.5 kcal/mol.
